Results as given in ChEMBL document CHEMBL1255417, “Correlation between in vitro activity of posaconazole and in vivo efficacy against Rhizopus oryzae infection in mice” (Antimicrob Agents Chemother, 2010).
≈ marks a conversion by molar mass, not a printed value. Calls of active or inactive are those of the source. The calls are words filed in the database; no cut-off is given here.

Experiments:
[1] = system: Rhizopus arrhizus; assay: Antifungal activity against drug-susceptible Rhizopus oryzae UTHSC 04-278 by broth microdilution method; type: functional
How it was run: (§1)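 CLSI broth microdilution for filamentous fungi (M38-A2); MIC recorded in µg/ml against clinical isolates; breakpoints applied at 24 h.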

[2] = system: Rhizopus arrhizus; assay: Antifungal activity against drug-susceptible Rhizopus oryzae UTHSC 06-89 by broth microdilution method; type: functional
[3] = system: Rhizopus arrhizus; assay: Antifungal activity against drug-susceptible Rhizopus oryzae UTHSC 05-1502 by broth microdilution method; type: functional; how it was run: as §1
[4] = system: Rhizopus arrhizus; assay: Antifungal activity against drug-susceptible Rhizopus oryzae UTHSC 06-1301 by broth microdilution method; type: functional
How it was run: (§2)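 Posaconazole MIC in ug/ml, determined by broth microdilution following the CLSI guidelines for moulds (M38-A2).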

[5] = system: Rhizopus arrhizus; assay: Antifungal activity against drug-susceptible Rhizopus oryzae UTHSC 06-2374 by broth microdilution method; type: functional; how it was run: as §2
[6] = system: Rhizopus arrhizus; assay: Antifungal activity against drug-intermediate Rhizopus oryzae UTHSC 05-3032 by broth microdilution method; type: functional
How it was run: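 Broth microdilution MIC in µg/ml, run per the CLSI (formerly NCCLS) guideline for filamentous fungi, M38-A2.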

[7] = system: Rhizopus arrhizus; assay: Antifungal activity against drug-susceptible Rhizopus oryzae UTHSC 06-4133 at 5 ug by disk diffusion assay; type: functional; conditions: read-out: DIZ
How it was run: (§3)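 Neo-Sensitabs tablet diffusion on Mueller-Hinton agar, run per the mould guidelines. Tablets are 9 mm in diameter and carry 5 ug posaconazole. The read-out is the inhibition zone diameter in mm.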

[8] = system: Rhizopus arrhizus; assay: Antifungal activity against drug-susceptible Rhizopus oryzae UTHSC 06-89 at 5 ug by disk diffusion assay; type: functional; conditions: read-out: DIZ
[9] = system: Rhizopus arrhizus; assay: Antifungal activity against drug-susceptible Rhizopus oryzae UTHSC 02-439 at 5 ug by disk diffusion assay; type: functional; conditions: read-out: DIZ
How it was run: (§4)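 Neo-Sensitabs tablet diffusion on Mueller-Hinton agar, following the guidelines for molds. Tablets were 9 mm in diameter and held 5 µg of drug. The read-out was inhibition zone diameter in mm.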

[10] = system: Rhizopus arrhizus; assay: Antifungal activity against drug-susceptible Rhizopus oryzae UTHSC 05-1817 at 5 ug by disk diffusion assay; type: functional; conditions: read-out: DIZ
How it was run: (§5)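 Neo-Sensitabs tablet diffusion on Mueller-Hinton agar, following guidelines for molds; 9 mm tablets containing 5 µg posaconazole; inhibition zone diameter measured in mm; zone breakpoints applied at 24 h.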

[11] = system: Rhizopus arrhizus; assay: Antifungal activity against drug-susceptible Rhizopus oryzae UTHSC 06-434 at 5 ug by disk diffusion assay; type: functional; conditions: read-out: DIZ; how it was run: as §3
[12] = system: Rhizopus arrhizus; assay: Antifungal activity against drug-susceptible Rhizopus oryzae UTHSC 04-1220 at 5 ug by disk diffusion assay; type: functional; conditions: read-out: DIZ; how it was run: as §5
[13] = system: Rhizopus arrhizus; assay: Antifungal activity against drug-intermediate Rhizopus oryzae UTHSC 03-285 at 5 ug by disk diffusion assay; type: functional; conditions: read-out: DIZ; how it was run: as §4
[14] = system: Rhizopus arrhizus; assay: Antifungal activity against drug-susceptible Rhizopus oryzae UTHSC 06-89 after 24 to 48 hrs; type: functional
[15] = system: Rhizopus arrhizus; assay: Antifungal activity against drug-susceptible Rhizopus oryzae UTHSC 06-731 after 24 to 48 hrs; type: functional
[16] = system: Rhizopus arrhizus; assay: Antifungal activity against drug-susceptible Rhizopus oryzae UTHSC 2868 after 24 to 48 hrs; type: functional
[17] = system: Rhizopus arrhizus; assay: Antifungal activity against drug-susceptible Rhizopus oryzae UTHSC 06-4152 after 24 to 48 hrs; type: functional
How it was run: (§6)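 Minimum fungicidal concentration taken from the broth microdilution plates. From each well with complete inhibition (optically clear), 20 ul is plated on potato dextrose agar. Plates are incubated at 35°C for 24 to 48 h. The MFC is the lowest drug concentration giving no growth.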

[18] = system: Rhizopus arrhizus; assay: Antifungal activity against drug-susceptible Rhizopus oryzae UTHSC 03-3110 after 24 to 48 hrs; type: functional
How it was run: (§7)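 Minimum fungicidal concentration: 20 µl from each microdilution well showing complete inhibition (optically clear) plated on potato dextrose agar, incubated 35°C for 24 to 48 h; MFC taken as lowest drug concentration giving no growth.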

[19] = system: Rhizopus arrhizus; assay: Antifungal activity against drug-susceptible Rhizopus oryzae UTHSC 05-1817 after 24 to 48 hrs; type: functional; how it was run: as §7
[20] = system: Rhizopus arrhizus; assay: Antifungal activity against drug-susceptible Rhizopus oryzae UTHSC 06-3827 after 24 to 48 hrs; type: functional; how it was run: as §6
[21] = system: Rhizopus arrhizus; assay: Antifungal activity against drug-intermediate Rhizopus oryzae UTHSC 03-285 after 24 to 48 hrs; type: functional
[22] = system: Rhizopus arrhizus; assay: Antifungal activity against drug-susceptible Rhizopus oryzae UTHSC 02-2882 infected in OF1 mouse assessed as increase in mouse survival at 20-30 mg/kg, po bid treated 24 hrs after fungal infection; type: functional, organism-based
How it was run: (§8)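 Survival model in male OF1 mice, 30 g. Mice were immunosuppressed 1 day before infection with cyclophosphamide 200 mg/kg i.p. plus 5-fluorouracil 150 mg/kg i.v., then infected i.v. via lateral tail vein with 2 × 10^4 CFU in 0.2 ml saline. Oral gavage at 10, 20 or 30 mg/kg BID began 24 h post-challenge for 7 days. Ceftazidime 5 mg/day s.c. was given days 1–7. Groups of 10 were checked daily for 20 days; untreated controls.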

[23] = system: Rhizopus arrhizus; assay: Antifungal activity against drug-intermediate Rhizopus oryzae UTHSC 07-365 infected in OF1 mouse assessed as increase in mouse survival at 20-30 mg/kg, po bid treated 24 hrs after fungal infection; type: functional, organism-based; how it was run: as §8

`CC[C@@H]([C@H](C)O)n1ncn(-c2ccc(N3CCN(c4ccc(OC[C@@H]5CO[C@@](Cn6cncn6)(c6ccc(F)cc6F)C5)cc4)CC3)cc2)c1=O` [POSACONAZOLE] gave an MIC [1] of 1 mg/L (≈ 1.43 µM), an MIC [2] of 0.25 mg/L (≈ 0.357 µM) and an MIC [3] of 0.5 mg/L (≈ 0.713 µM). The MIC [4] was 0.5 mg/L (≈ 0.713 µM), the MIC [5] was 0.5 mg/L (≈ 0.713 µM) and the MIC [6] was 2 mg/L (≈ 2.85 µM). It also gave a zone of inhibition at 5 µg/disc [7] of 23 mm, a zone of inhibition at 5 µg/disc [8] of 23 mm and a zone of inhibition at 5 µg/disc [9] of 22 mm. For the same molecule, the zone of inhibition at 5 µg/disc [10] was 25 mm, the zone of inhibition at 5 µg/disc [11] was 15 mm and the zone of inhibition at 5 µg/disc [12] was 20 mm. It also gave a zone of inhibition at 5 µg/disc [13] of 15 mm, an MFC [14] of 1 mg/L (≈ 1.43 µM) and an MFC [15] of 0.5 mg/L (≈ 0.713 µM). For the same molecule, the MFC [16] was 8 mg/L (≈ 11.4 µM), the MFC [17] was 1 mg/L (≈ 1.43 µM) and the MFC [18] was 1 mg/L (≈ 1.43 µM). The MFC [19] was 2 mg/L (≈ 2.85 µM), the MFC [20] was 16 mg/L (≈ 22.8 µM) and the MFC [21] was over 16 mg/L. For the same molecule, the Activity [22] was “Active” and the Activity [23] was “Active”.
